STAT1 act-1: STAT1 signaling activation | NIH 3T3 STAT1-luciferase reporter, IFN-gamma, luminescence; 100% = IFN-gamma alone, no compound | activation (% of control), % at 5.5 µM | actives 2.6% (n = 200,000) | AID 932;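 active = activation above the screen-wide mean activation plus 3 SD, cut at about 130% in these data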
STAT3 act-1: activators of IL-6 induced STAT3 signaling; activation (% of control), % at 5.6 µM; actives 0.91% (n = 190,000); U3A cells, IL-6 STAT3-luciferase reporter, luminescence; 100% = signal with IL-6 EC80 alone; AID 871;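 active = activation above the screen-wide mean of compound activation plus 3 SD, cut at about 130% in these data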
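Material: human STAT1-deficient U3A cells with stable STAT3-luciferase reporter / Probe or stimulus: IL-6 stimulus at 33 ng/mL final / Schedule: 1 h compound pre-exposure, 6 h IL-6 stimulation, 37 °C / Technique: luminescence / Read-out basis: percent of IL-6-only median luminescence / Control set: IL-6-only high control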
STAT3 inh: reduces IL-6 driven STAT3 reporter signal. U3A cells, IL-6 STAT3-luciferase reporter, luminescence; host cell line lacks STAT1. inhibition, % at 5.5 µM. actives 0.89% (n = 190,000). AID 862;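 active = inhibition above the mean inhibition across all screened compounds plus 3 SD, cut at about 44% in these data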
APP 5'UTR act: activates APP 5'UTR luciferase reporter | SH-SY5Y APP 5'UTR luciferase reporter, luminescence; zero percent = DMSO vehicle wells | activation, % at 2 µM | actives 1% (n = 190,000) | AID 1276;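 active = activation above a set limit, based on mean plus 3 SD of controls, cut at about 140% in these data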
STAT1 blocker: STAT1 signaling inhibition; NIH 3T3 STAT1-luciferase reporter, IFN-gamma, luminescence; inhibition, % at 5.5 µM; actives 0.35% (n = 200,000); AID 920;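 active = inhibition above a set limit, the mean inhibition across all tested compounds plus 3 SD, cut at about 34% in these data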
NF-kB expr up: raises NF-kB expression in human neuronal cells; fold change at 12.5 µM; AID 1239; actives 1.6% (n = 190,000); NF-kB reporter expression; stronger effect = higher value; in the data active = fold change above about 3.3
STAT3 act-2: STAT3 activation, confirmation assay; shares compounds with STAT3 act-1; potentiation (% of control), % at 5.7 µM; U3A STAT3-luciferase reporter, IL-6 potentiation, luminescence; U3A cells lack STAT1; 100 means same as IL-6 alone; actives 64% (n = 1,200);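 active = percent activation of the STAT3 luciferase reporter above a set limit taken from the earlier primary screen, cut at about 130% in these data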
NFkB act 2: activates NF-kappaB, counter-screen to STAT3 activators. shares compounds with STAT3 act-1. human cells, NF-kappaB reporter activation. activation (% of control), % at 5.7 µM. actives 11% (n = 1,200); in the data active = activation above about 120%;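 also: reporter induced by TNF-alpha stimulation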
STAT1 act-2: STAT1 activation in STAT3 activator counter-screen; shares compounds with STAT3 act-1; NIH 3T3 STAT1-luciferase reporter, IFN-gamma, luminescence; activation (% of control), % at 5.7 µM; actives 13% (n = 1,200); AID 1318;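 active = activation above the solvent-only control well mean plus 3 SD, set per screening run, cut at about 120% in these data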
Large screens that a line does not name were inactive (follow-up assays come after a bar, where shown). Only some compounds are listed: those with a hit (about 4.9% of all), similar ones and a draw of the others.

Cc1ccc(NCc2ccc(O)c3ncccc23)cc1	none
CC1(C)CC(=O)C2=C(C1)OC1=C(C(=O)CC(C)(C)C1)C2c1ccc(O)c([N+](=O)[O-])c1	none
c1ccc2sc(Sc3ncnc4sccc34)nc2c1	STAT3 act-1 151 | STAT3 act-2 159 | NFkB act 2 inactive | STAT1 act-2 inactive
Clc1ccc(-n2nnnc2-c2ccccc2)cc1Cl	none
CC(C)(C)c1ccccc1NC(=O)c1c(O)c2cccc3c2n(c1=O)CC3	STAT3 act-1 149 | STAT3 act-2 144 | NFkB act 2 inactive | STAT1 act-2 inactive
CCOc1ccc(NC(=O)CSc2nnc(CCNC(=O)c3ccc(OC)cc3)n2C)cc1	none
Cc1ccc(S(=O)(=O)N(CC(O)CN2C(=O)NC(C)(C)C2=O)c2ccccc2)cc1 (centres undefined)	STAT3 act-1 187 | STAT3 act-2 inactive | NFkB act 2 inactive | STAT1 act-2 inactive
O=C(CCN1C(=O)c2ccccc2C1=O)Nc1ccc(-c2cn3ccsc3n2)cc1	none
CNC(=S)N/N=C1\C(=O)c2cccc3cccc1c23	STAT3 act-1 138 | STAT3 act-2 143 | NFkB act 2 inactive | STAT1 act-2 inactive
O=C(Cc1cnc2ncnn2c1)N1CCc2c([nH]c3ccccc23)C1c1ccccc1F (centres undefined)	STAT3 act-1 144 | STAT3 act-2 140 | NFkB act 2 inactive | STAT1 act-2 inactive
CC(=O)/C(N=Nc1cc(C)ccc1O)=C(\C)O	STAT3 act-1 149 | STAT3 act-2 150 | NFkB act 2 inactive | STAT1 act-2 inactive
Cc1ccc(-c2ccccc2[C@@H]2C[C@H]3CN(C)C(=O)[C@]34CCCN24)o1	none
N#Cc1c(C(F)(F)F)cc(-c2ccc(Cl)c(Cl)c2)nc1SCCN1CCOCC1	STAT3 act-1 160 | STAT3 act-2 146 | NFkB act 2 inactive | STAT1 act-2 inactive
O=C(NC(=S)Nc1nc(-c2ccccc2)cs1)c1cccs1	STAT3 act-1 142 | STAT3 act-2 147 | NFkB act 2 inactive | STAT1 act-2 inactive
CCOC(=O)C1=C(NC(=S)NC(=O)c2ccccc2)c2ccccc2CC1C(C)C (centres undefined)	STAT3 act-1 139, NF-kB expr up 3.7 | STAT3 act-2 inactive | NFkB act 2 inactive | STAT1 act-2 inactive
CC(=O)N1CCc2cc(C(=O)CN3CCC(C)CC3)ccc21	none (no result: APP 5'UTR act)
COc1cc(/C=N/NC(=S)Nc2cccc(Cl)c2C)ccc1OCC(=O)N1CC(C)OC(C)C1 (centres undefined)	none
CC1Cc2ccccc2N1Cc1cc(=O)n2ccsc2n1 (centres undefined)	STAT3 act-1 146 | STAT3 act-2 152 | NFkB act 2 inactive | STAT1 act-2 inactive
COc1ccc(CCn2c(C)cc(C(=O)CSc3nc(N)cc(=O)[nH]3)c2C)cc1	none
CCC(=O)N1N=C2CC(C)(C)OCC2C1c1ccccc1 (centres undefined)	none
Cc1ccc2cccc(N=Cc3c(C)[nH]n(-c4ccccc4)c3=O)c2n1	STAT3 act-1 137 | STAT3 act-2 135 | NFkB act 2 inactive | STAT1 act-2 inactive
Oc1ccccc1/C=C/c1noc(-c2ccccc2O)n1	STAT3 act-1 142 | STAT3 act-2 169 | NFkB act 2 inactive | STAT1 act-2 inactive
Cc1cc(C(F)(F)F)nc(SCCN2CCOCC2)c1C#N	none
Cc1ccc(OC(=O)c2oc3ccc(F)cc3c2C)c(C)c1	STAT3 act-1 159 | STAT3 act-2 137 | NFkB act 2 inactive | STAT1 act-2 inactive
O=C(c1ccco1)c1coc2c1cc(O)c1ccccc12	STAT3 act-1 161 | STAT3 act-2 164 | NFkB act 2 inactive | STAT1 act-2 inactive
Cc1cccc(C)c1NC(=O)CN(C)C(=O)C(c1ccccc1)c1ccccc1	none
c1ccc2c(c1)CCCN2Cc1nnc2n1CCCCC2	STAT3 act-1 140 | STAT3 act-2 inactive | NFkB act 2 inactive | STAT1 act-2 inactive
CCn1c(SCc2nc3ccccc3s2)nnc1-c1cccs1	STAT3 act-1 142 | STAT3 act-2 143 | NFkB act 2 inactive | STAT1 act-2 129
Cc1cc2ccc(C)c(C)c2nc1SCC(=O)c1cccs1	STAT3 act-1 160 | STAT3 act-2 134 | NFkB act 2 inactive | STAT1 act-2 inactive
CN(Cc1ccon1)Cc1cn(Cc2ccccc2)nc1-c1ccc2c(c1)OCO2	none
CC(C)(C)c1ccc(C(=O)NCc2ccccc2)cc1	none
O=C(NC(=O)c1ccc(Cl)cc1)OC1CCCCC1	none
COc1cc(NC(=O)c2ccc(Cl)cc2)c(OC)cc1Cl	STAT3 act-1 149 | STAT3 act-2 inactive | NFkB act 2 inactive | STAT1 act-2 inactive
Cc1[nH]n2c(=O)c3c(nc2c1-c1ccc(Cl)cc1)CCC3	none
CCN(C(=O)COC(=O)CNC(=O)c1ccc(C)s1)c1ccccc1	none
COc1cc(NC(=O)C(=O)NCCN2CCNCC2)c(OC)cc1Cl	none
Cc1coc(NC(=O)CSc2nc(-c3ccc(Cl)cc3)cc(C(F)(F)F)c2C#N)n1	STAT3 act-1 138 | STAT3 act-2 inactive | NFkB act 2 inactive | STAT1 act-2 inactive
CCOc1ccccc1NC(=O)Cn1nnc(C(=O)NCc2ccco2)c1N	STAT3 act-1 138, NF-kB expr up 3.7 | STAT3 act-2 inactive | NFkB act 2 142 | STAT1 act-2 inactive
CCOC(=O)CC(C#N)c1cn(C)c2ccccc12 (centres undefined)	STAT3 act-1 145 | STAT3 act-2 inactive | NFkB act 2 inactive | STAT1 act-2 inactive
CC1=C([N+](=O)[O-])C(c2cccc(Br)c2)C2=C(N1)c1ccccc1C2=O (centres undefined)	STAT3 act-1 175, NF-kB expr up 4.5 | STAT3 act-2 149 | NFkB act 2 149 | STAT1 act-2 inactive
CC1(C)CC(c2nc(-c3ccc(Br)cc3)cs2)CCS1 (centres undefined)	none
COc1cccc(-n2nnc3c(=O)n(CC(=O)Nc4cc(C)on4)cnc32)c1	none
CCOC(=O)C1=C(Cc2ccc(Cl)cc2)C(=O)c2ccccc2C1=O	none
Cc1cccc(NC(=O)c2cnc3ccccn3c2=O)c1	none
CCC(=O)NC(=S)Nc1ccc(-c2nc3ccc(C)cc3s2)cc1	none

Screens: PubChem BioAssay, several laboratories
